In ChEMBL document CHEMBL1159310, “Indole and beta-carboline alkaloids from Geissospermum sericeum” (J Nat Prod, 2002):

Legend:
Plasmodium falciparum [1] = assay: Antiplasmodial activity against chloroquine-resistant Plasmodium falciparum K1; type: functional, organism-based
Plasmodium falciparum [2] = assay: Antiplasmodial activity against chloroquine-sensitive Plasmodium falciparum T9-96; type: functional, organism-based
KB = assay: Cytotoxicity against human KB cells after 48 hrs by MTT assay; type: cell-based
Method in brief: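 Human KB cells (0.5 × 10^6 viable cells/mL in RPMI 1640 with 20% FCS) added to compound diluted in RPMI 1640 from […] DMSO stocks; 48 h at 37 °C. MTT (5 mg/mL) added for 15 min, supernatant discarded, cells solubilised in DMSO plus Sørensen's glycine buffer pH 10.5; OD read at 570 nm; IC50 by curve fitting.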

Plasmodium falciparum [3] = assay: Selectivity for Plasmodium falciparum K1 to Plasmodium falciparum T9-96 as IC50 ratio; type: functional

| Structure (SMILES) | IC50 (Plasmodium falciparum [1]) [µM] | IC50 (Plasmodium falciparum [2]) [µM] | IC50 (KB) [µM] | Ratio IC50 (Plasmodium falciparum [3]) |
| --- | --- | --- | --- | --- |
| CC[C@@H]1CN2CC[C@@]34C(=Nc5ccccc53)[C@@H](CO)[C@H]1C[C@H]24 | 27.3 | 35.4 | > 40 | – |
| CC[C@@H]1C[N+]2([O-])CC[C@]34c5ccccc5N[C@H]3[C@@H](CO)[C@H]1C[C@@H]42 (some centres undefined) | > 40 | > 40 | > 40 | – |
| CCN(CC)CCCC(C)Nc1ccnc2cc(Cl)ccc12 (centres undefined) [CHLOROQUINE] | – | – | 20.4 | – |
| CCc1ccc2c3[nH]c4ccccc4c3cc[n+]2c1.[Cl-] [FLAVOPEREIRINE] | 11.5 | 1.83 | 10.7 | 6.3 |
| CC[C@@H]1CN2CC[C@]34c5ccccc5N[C@H]3[C@@H](CO)[C@H]1C[C@H]24 [GEISSOSCHIZOLINE] | > 40 | > 40 | > 40 | – |
